Assay results reported in ChEMBL document CHEMBL1127751, “Novel Asp32-replacement tetrapeptide analogues as potent and selective CCK-A agonists” (J Med Chem, 1994).
Starred links: 1 amine or outer side, 2 acyl side, 3 side chain; linkers in the order of their positions; H or OH if unused. Non-standard residues stand in square brackets, D forms with d. Residues, ends and D or L forms follow the SMILES beside them. Groups on a side chain read outwards from the residue. ξ: configuration not given here. *: point of attachment. NMeF = CN[C@@H](Cc1ccccc1)C(=O)O; ξW = NC(Cc1c[nH]c2ccccc12)C(=O)O; NH(2-Me-phenyl) = Cc1ccccc1N*; ξNMeF = CNC(Cc1ccccc1)C(=O)O; β3hP = O=C(O)C[C@@H]1CCCN1; ξF = NC(Cc1ccccc1)C(=O)O; Boc = CC(C)(C)OC(=O)*; CO = O=C([*:1])[*:2]; Sar = CNCC(=O)O

How the values were obtained:
[1] = biological target: T1, Cholecystokinin receptor type A (Cavia porcellus, UniProt Q63931); test: Concentration that inhibited 50% of specific binding of [125I]Bolton-Hunter CCK-8 binding in guinea pig pancreas
T1 sequence (Q63931 whole entry): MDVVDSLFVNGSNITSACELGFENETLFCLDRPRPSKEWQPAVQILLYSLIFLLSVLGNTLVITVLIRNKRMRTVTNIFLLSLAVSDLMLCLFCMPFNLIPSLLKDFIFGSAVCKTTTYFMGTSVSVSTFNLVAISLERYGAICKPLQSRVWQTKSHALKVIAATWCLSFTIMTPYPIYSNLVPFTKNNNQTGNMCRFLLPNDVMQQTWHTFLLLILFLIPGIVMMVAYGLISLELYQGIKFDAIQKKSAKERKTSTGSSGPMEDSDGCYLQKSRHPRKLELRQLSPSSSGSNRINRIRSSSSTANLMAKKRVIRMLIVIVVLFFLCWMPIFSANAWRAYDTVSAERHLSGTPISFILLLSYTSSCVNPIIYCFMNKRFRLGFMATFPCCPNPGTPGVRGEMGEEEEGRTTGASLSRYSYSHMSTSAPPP

[2] = biological target: T2, Cholecystokinin receptor type A (Cavia porcellus) (UniProt Q63931); test: Percent response in PI hydrolysis relative to maximal response elicited by CCK-8 in guinea pig at 10e-6 M
T2 sequence (whole entry): T1 sequence (Q63931 whole entry)

[3] = tested on: Cholecystokinin receptor type B (Cavia porcellus); test: Percent inhibition of specific [125I]Bolton-Hunter CCK-8 binding in guinea pig cortex at 10e-6 M
[4] = species on record: Rattus norvegicus; test: Dose required to reduce food intake by 50% in rats; type: functional
Procedure, shortened: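 Rats dosed intraperitoneally in nmol/kg, with 7–8 animals per group in each experiment. Food intake was compared with vehicle controls. The dose reducing intake by 50% was calculated from the dose–response data and reported with an interval.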

Row | IC50 [1] | PI hydrolysis [2] | inhibition [3] | SMILES | ED50 [4]
1 | 0.017 µM | 92% | 13% | Cc1ccccc1NC(=O)NCCCC[C@H](NC(=O)C(Cc1c[nH]c2ccccc12)NC(=O)OC(C)(C)C)C(=O)N1CCC[C@H]1CC(=O)N(C)C(Cc1ccccc1)C(N)=O (stereo partly drawn) (Boc-[ξW]K([CO-NH(2-Me-phenyl)])[β3hP][ξNMeF]-NH2) | 
2 | 0.393 µM | 8% | 11% | Cc1ccccc1NC(=O)NCCCC[C@H](NC(=O)C(Cc1c[nH]c2ccccc12)NC(=O)OC(C)(C)C)C(=O)N(C)CCCC(=O)NC(Cc1ccccc1)C(N)=O (stereo not given in full) | 
3 | 0.062 µM | 61% | 14% | Cc1ccccc1NC(=O)NCCCC[C@H](NC(=O)C(Cc1c[nH]c2ccccc12)NC(=O)OC(C)(C)C)C(=O)N(C)CCC(=O)NC(Cc1ccccc1)C(N)=O (stereo not given in full) | 
4 |  | 17% | 14% | Cc1ccccc1NC(=O)NCCCC[C@H](NC(=O)C(Cc1c[nH]c2ccccc12)NC(=O)OC(C)(C)C)C(=O)NCC(=O)NC(Cc1ccccc1)C(N)=O (stereo not given in full) (Boc-[ξW]K([CO-NH(2-Me-phenyl)])G[ξF]-NH2) | 
5 | 0.126 µM | 16% |  | Cc1ccccc1NC(=O)NCCCC[C@H](NC(=O)C(Cc1c[nH]c2ccccc12)NC(=O)OC(C)(C)C)C(=O)NCCC(=O)NC(Cc1ccccc1)C(N)=O (stereo not given in full) | 
6 |  | 24% | 5% | Cc1ccccc1NC(=O)NCCCC[C@H](NC(=O)C(Cc1c[nH]c2ccccc12)NC(=O)OC(C)(C)C)C(=O)N(C)CC(=O)NC(Cc1ccccc1)C(N)=O (stereo not given in full) (Boc-[ξW]K([CO-NH(2-Me-phenyl)])[Sar][ξF]-NH2) | 
7 | 0.265 µM |  |  | Cc1ccccc1NC(=O)NCCCC[C@H](NC(=O)[C@H](Cc1c[nH]c2ccccc12)NC(=O)OC(C)(C)C)C(=O)N(C)CC(=O)N[C@@H](Cc1ccccc1)C(N)=O (Boc-WK([CO-NH(2-Me-phenyl)])[Sar]F-NH2) | 
8 | 0.921 µM |  |  | Cc1ccccc1NC(=O)NCCCC[C@H](NC(=O)[C@H](Cc1c[nH]c2ccccc12)NC(=O)OC(C)(C)C)C(=O)NCC(=O)N[C@@H](Cc1ccccc1)C(N)=O (Boc-WK([CO-NH(2-Me-phenyl)])GF-NH2) | 
9 | 0.239 µM | 68% |  | Cc1ccccc1NC(=O)NCCCC[C@H](NC(=O)C(Cc1c[nH]c2ccccc12)NC(=O)OC(C)(C)C)C(=O)N1CCC[C@H]1CC(=O)NC(Cc1ccccc1)C(N)=O (stereo partly drawn) (Boc-[ξW]K([CO-NH(2-Me-phenyl)])[β3hP][ξF]-NH2) | 

Continued, molecule first:

Row | SMILES | IC50 [1] | PI hydrolysis [2] | inhibition [3] | ED50 [4]
10 | Cc1ccccc1NC(=O)NCCCC[C@H](NC(=O)C(Cc1c[nH]c2ccccc12)NC(=O)OC(C)(C)C)C(=O)N(C)CCC(=O)N(C)C(Cc1ccccc1)C(N)=O (stereo not given in full) | 0.007 µM | 36% |  | 
11 | Cc1ccccc1NC(=O)NCCCC[C@H](NC(=O)C(Cc1c[nH]c2ccccc12)NC(=O)OC(C)(C)C)C(=O)NCCC(=O)N(C)C(Cc1ccccc1)C(N)=O (stereo not given in full) | 0.027 µM | 47% | 9% | 
12 | Cc1ccccc1NC(=O)NCCCC[C@H](NC(=O)C(Cc1c[nH]c2ccccc12)NC(=O)OC(C)(C)C)C(=O)NCCCC(=O)N(C)C(Cc1ccccc1)C(N)=O (stereo not given in full) | 0.027 µM | 67% | 11% | 
13 | Cc1ccccc1NC(=O)NCCCC[C@H](NC(=O)C(Cc1c[nH]c2ccccc12)NC(=O)OC(C)(C)C)C(=O)NCCCCCC(=O)NC(Cc1ccccc1)C(N)=O (stereo not given in full) | 1.2 µM | 5% | 6% | 
14 | Cc1ccccc1NC(=O)NCCCC[C@H](NC(=O)C(Cc1c[nH]c2ccccc12)NC(=O)OC(C)(C)C)C(=O)NCCCCC(=O)NC(Cc1ccccc1)C(N)=O (stereo not given in full) | 1.8 µM | 2% |  | 
15 | Cc1ccccc1NC(=O)NCCCC[C@H](NC(=O)[C@H](Cc1c[nH]c2ccccc12)NC(=O)OC(C)(C)C)C(=O)N(C)CC(=O)N(C)[C@@H](Cc1ccccc1)C(N)=O (Boc-WK([CO-NH(2-Me-phenyl)])[Sar][NMeF]-NH2) | 0.084 µM |  |  | 
16 | Cc1ccccc1NC(=O)NCCCC[C@H](NC(=O)C(Cc1c[nH]c2ccccc12)NC(=O)OC(C)(C)C)C(=O)N(C)CC(=O)N(C)C(Cc1ccccc1)C(N)=O (stereo not given in full) (Boc-[ξW]K([CO-NH(2-Me-phenyl)])[Sar][ξNMeF]-NH2) |  | 33% |  | 
17 | Cc1ccccc1NC(=O)NCCCC[C@H](NC(=O)[C@H](Cc1c[nH]c2ccccc12)NC(=O)OC(C)(C)C)C(=O)NCC(=O)N(C)[C@@H](Cc1ccccc1)C(N)=O (Boc-WK([CO-NH(2-Me-phenyl)])G[NMeF]-NH2) | 0.141 µM |  |  | 
18 | Cc1ccccc1NC(=O)NCCCC[C@H](NC(=O)C(Cc1c[nH]c2ccccc12)NC(=O)OC(C)(C)C)C(=O)NCCCCC(=O)N(C)C(Cc1ccccc1)C(N)=O (stereo not given in full) | 1.18 µM | 7% | 7% | 
19 | Cc1ccccc1NC(=O)NCCCC[C@H](NC(=O)C(Cc1c[nH]c2ccccc12)NC(=O)OC(C)(C)C)C(=O)N1CCC(=O)N(C(Cc2ccccc2)C(N)=O)CC1 (stereo not given in full) | 0.75 µM | 1% | 8% | 
20 | Cc1ccccc1NC(=O)NCCCC[C@H](NC(=O)C(Cc1c[nH]c2ccccc12)NC(=O)OC(C)(C)C)C(=O)N[C@@H]1CC(=O)N([C@@H](Cc2ccccc2)C(N)=O)C1 (stereo not given in full) | 0.016 µM | 89% | 39% | 0.03 µmol/kg
21 | Cc1ccccc1NC(=O)NCCCC[C@H](NC(=O)C(Cc1c[nH]c2ccccc12)NC(=O)OC(C)(C)C)C(=O)NCCCC(=O)NC(Cc1ccccc1)C(N)=O (stereo not given in full) | 0.749 µM | 9% | 11% | 
22 | Cc1ccccc1NC(=O)NCCCC[C@H](NC(=O)C(Cc1c[nH]c2ccccc12)NC(=O)OC(C)(C)C)C(=O)NCC(=O)N(C)C(Cc1ccccc1)C(N)=O (stereo not given in full) (Boc-[ξW]K([CO-NH(2-Me-phenyl)])G[ξNMeF]-NH2) |  | 28% | 0% | 
23 | Cc1ccccc1NC(=O)NCCCC[C@H](NC(=O)C(Cc1c[nH]c2ccccc12)NC(=O)OC(C)(C)C)C(=O)NCCCCCC(=O)N(C)C(Cc1ccccc1)C(N)=O (stereo not given in full) | 1.33 µM | 4% |  | 
24 | Cc1ccccc1NC(=O)NCCCC[C@H](NC(=O)C(Cc1c[nH]c2ccccc12)NC(=O)OC(C)(C)C)C(=O)N(C)CCCC(=O)N(C)C(Cc1ccccc1)C(N)=O (stereo not given in full) | 0.019 µM | 64% | 4% | 
